Laboratory results: ChEMBL document CHEMBL5303300, “EUbOPEN Chemogenomics Library - Multiplex” (2023)
Where “and” joins values, the source holds several entries; their conditions need not be identical. Identical values can stand only once.

Tested on: U2OS
Test: Multiplex assay against U2OS
Type: toxicity, cell-based
Conditions: human, number of replicates 2
In short: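 Four dyes were applied at seeding to live cells: Hoechst33342, BioTracker Green Microtubule Cytoskeleton Dye, MitoTracker Red and Annexin V Alexa Fluor 680. Imaging after compound addition used a CQ1 microscope at 37°C and 5% CO2. CellPathfinder machine-learning gating then sorted cells into Hoechst high-intensity objects or normal cells, normal cells into healthy, pyknosed or fragmented nuclei, and pyknosed cells into mitotic or apoptotic, with tubulin, mitochondrial-mass and membrane-permeability phenotypes given as per cents of healthy-nucleus cells.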

[1] = 12 h, 1 µM, compound concentration 1 uM
[2] = 12 h, 10 µM, compound concentration 10 uM
[3] = 24 h, 1 µM, compound concentration 1 uM
[4] = 24 h, 10 µM, compound concentration 10 uM
[5] = 48 h, 1 µM, compound concentration 1 uM
[6] = 48 h, 10 µM, compound concentration 10 uM

CS(=O)(=O)c1ccc(C(=O)Nc2cccc(COc3ccc(Br)cc3CN3CC[C@H](O)C3)c2)cc1.O=CO
Population Apoptotic (%) [1]: 100% and 72% | Population Fragmented Nuclei (%) [1]: 8% and 2% | Population Healthy Nuclei (%) [1]: 84% and 83% | Population Hoechst High Intensity Objects (%) [1]: 0% | Population Normal (%) [1]: 100% | Population Apoptotic (%) [2]: 100% and 70% | Population Healthy Nuclei (%) [2]: 68% and 78% | Population Hoechst High Intensity Objects (%) [2]: 0% | Population Normal (%) [2]: 100% and 99% | Population Apoptotic (%) [3]: 50% | Population Fragmented Nuclei (%) [3]: 4% and 3% | Population Healthy Nuclei (%) [3]: 85% and 86% | Population Hoechst High Intensity Objects (%) [3]: 0% | Population Mitotic Cells (%) [3]: 50% and 31% | Population Normal (%) [3]: 100% and 99% | Population Apoptotic (%) [4]: 88% and 75% | Population Healthy Nuclei (%) [4]: 58% and 73% | Population Hoechst High Intensity Objects (%) [4]: 0% | Population Mitotic Cells (%) [4]: 11% and 24% | Population Normal (%) [4]: 100% | Population Apoptotic (%) [5]: 54% and 76% | Population Fragmented Nuclei (%) [5]: 4% and 1% | Population Healthy Nuclei (%) [5]: 84% and 89% | Population Hoechst High Intensity Objects (%) [5]: 0% | Population Mitotic Cells (%) [5]: 45% and 23% | Population Normal (%) [5]: 100% and 99% | Population Apoptotic (%) [6]: 75% and 80% | Population Healthy Nuclei (%) [6]: 54% and 69% | Population Hoechst High Intensity Objects (%) [6]: 0% | Population Mitotic Cells (%) [6]: 25% and 19% | Population Normal (%) [6]: 100% and 99%

Cc1cccc(S(=O)(=O)N(C)[C@H](C)CCN2CCC(C)CC2)c1.Cl
Population Apoptotic (%) [1]: 72% and 100% | Population Fragmented Nuclei (%) [1]: 5% and 14% | Population Healthy Nuclei (%) [1]: 84% and 82% | Population Hoechst High Intensity Objects (%) [1]: 0% | Population Membrane Permeable-Phenotype (%) [1]: 0% | Population Mitochondria Different-Phenotype (%) [1]: 0% | Population Normal (%) [1]: 100% | Population Pyknosed Nuclei (%) [1]: 10% and 2% | Population Apoptotic (%) [2]: 50% | Population Healthy Nuclei (%) [2]: 53% and 89% | Population Hoechst High Intensity Objects (%) [2]: 0% | Population Membrane Permeable-Phenotype (%) [2]: 0% | Population Mitochondria Different-Phenotype (%) [2]: 0% and 1% | Population Mitotic Cells (%) [2]: 50% | Population Normal (%) [2]: 100% | Population Tubulin-Different-Phenotype (%) [2]: 42% and 46% | Population Apoptotic (%) [3]: 41% and 14% | Population Fragmented Nuclei (%) [3]: 4% and 10% | Population Healthy Nuclei (%) [3]: 83% and 71% | Population Hoechst High Intensity Objects (%) [3]: 0% | Population Membrane Permeable-Phenotype (%) [3]: 1% and 0% | Population Mitochondria Different-Phenotype (%) [3]: 0% | Population Mitotic Cells (%) [3]: 58% and 85% | Population Normal (%) [3]: 100% | Population Pyknosed Nuclei (%) [3]: 11% and 17% | Population Apoptotic (%) [4]: 80% and 54% | Population Healthy Nuclei (%) [4]: 54% and 91% | Population Hoechst High Intensity Objects (%) [4]: 0% | Population Membrane Permeable-Phenotype (%) [4]: 0% and 2% | Population Mitochondria Different-Phenotype (%) [4]: 0% and 1% | Population Mitotic Cells (%) [4]: 20% and 45% | Population Normal (%) [4]: 100% | Population Tubulin-Different-Phenotype (%) [4]: 58% and 56% | Population Apoptotic (%) [5]: 59% and 46% | Population Fragmented Nuclei (%) [5]: 2% and 12% | Population Healthy Nuclei (%) [5]: 89% and 68% | Population Hoechst High Intensity Objects (%) [5]: 0% | Population Membrane Permeable-Phenotype (%) [5]: 2% and 0% | Population Mitochondria Different-Phenotype (%) [5]: 0% | Population Mitotic Cells (%) [5]: 40% and 53% | Population Normal (%) [5]: 100% | Population Pyknosed Nuclei (%) [5]: 8% and 18% | Population Tubulin-Different-Phenotype (%) [5]: 86% and 42% | Population Apoptotic (%) [6]: 30% and 62% | Population Healthy Nuclei (%) [6]: 92% and 51% | Population Hoechst High Intensity Objects (%) [6]: 0% | Population Mitochondria Different-Phenotype (%) [6]: 0% | Population Mitotic Cells (%) [6]: 69% and 37% | Population Normal (%) [6]: 99% and 100% | Population Tubulin-Different-Phenotype (%) [6]: 62% and 46%

CN1CCc2cc(Cl)c(O)cc2[C@@H](c2ccccc2)C1.Cl
Population Apoptotic (%) [1]: 100% and 36% | Population Healthy Nuclei (%) [1]: 58% and 86% | Population Hoechst High Intensity Objects (%) [1]: 0% | Population Membrane Permeable-Phenotype (%) [1]: 0% | Population Mitochondria Different-Phenotype (%) [1]: 0% | Population Normal (%) [1]: 100% | Population Pyknosed Nuclei (%) [1]: 12% and 7% | Population Tubulin-Different-Phenotype (%) [1]: 78% and 88% | Population Apoptotic (%) [2]: 50% and 29% | Population Fragmented Nuclei (%) [2]: 3% and 4% | Population Healthy Nuclei (%) [2]: 75% and 85% | Population Hoechst High Intensity Objects (%) [2]: 0% | Population Membrane Permeable-Phenotype (%) [2]: 0% and 2% | Population Mitochondria Different-Phenotype (%) [2]: 0% | Population Mitotic Cells (%) [2]: 50% and 70% | Population Normal (%) [2]: 100% and 99% | Population Pyknosed Nuclei (%) [2]: 21% and 9% | Population Tubulin-Different-Phenotype (%) [2]: 55% and 80% | Population Apoptotic (%) [3]: 28% and 33% | Population Healthy Nuclei (%) [3]: 56% and 87% | Population Hoechst High Intensity Objects (%) [3]: 0% | Population Membrane Permeable-Phenotype (%) [3]: 0% and 1% | Population Mitochondria Different-Phenotype (%) [3]: 0% | Population Mitotic Cells (%) [3]: 71% and 66% | Population Normal (%) [3]: 100% | Population Pyknosed Nuclei (%) [3]: 15% and 7% | Population Tubulin-Different-Phenotype (%) [3]: 88% and 92% | Population Apoptotic (%) [4]: 50% and 58% | Population Fragmented Nuclei (%) [4]: 5% and 3% | Population Healthy Nuclei (%) [4]: 85% and 87% | Population Hoechst High Intensity Objects (%) [4]: 0% | Population Membrane Permeable-Phenotype (%) [4]: 1% | Population Mitochondria Different-Phenotype (%) [4]: 0% | Population Mitotic Cells (%) [4]: 50% and 41% | Population Normal (%) [4]: 100% and 99% | Population Pyknosed Nuclei (%) [4]: 10% and 8% | Population Tubulin-Different-Phenotype (%) [4]: 75% and 81% | Population Apoptotic (%) [5]: 54% and 50% | Population Fragmented Nuclei (%) [5]: 8% and 3% | Population Healthy Nuclei (%) [5]: 73% and 92% | Population Hoechst High Intensity Objects (%) [5]: 1% and 0% | Population Membrane Permeable-Phenotype (%) [5]: 2% and 1% | Population Mitochondria Different-Phenotype (%) [5]: 2% and 0% | Population Mitotic Cells (%) [5]: 45% and 50% | Population Normal (%) [5]: 98% and 100% | Population Tubulin-Different-Phenotype (%) [5]: 80% and 90% | Population Apoptotic (%) [6]: 50% and 53% | Population Fragmented Nuclei (%) [6]: 11% and 3% | Population Healthy Nuclei (%) [6]: 79% and 88% | Population Hoechst High Intensity Objects (%) [6]: 0% | Population Membrane Permeable-Phenotype (%) [6]: 0% and 2% | Population Mitochondria Different-Phenotype (%) [6]: 1% and 0% | Population Mitotic Cells (%) [6]: 50% and 46% | Population Normal (%) [6]: 100% | Population Pyknosed Nuclei (%) [6]: 9% and 7% | Population Tubulin-Different-Phenotype (%) [6]: 87%
